# ASAP1 inh – inhibitors of human ASAP1 ArfGAP activity | Q9ULH1 | ASAP1-stimulated ARF1 GTP hydrolysis, GDP FP detection | inhibition, % at 16.5 µM | hit rate 0.19% among 360,000 | AID 624377; in the data active = inhibition above about 25%;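 note: 0% = vehicle with enzyme and substrate and 100% = no enzyme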
# ARFGAP1 inhibitor – inhibits rat ARF GTPase activating protein 1. Q62848. Arfgap1-stimulated ARF1 GTP hydrolysis, GDP FP detection. inhibition, % at 16.5 µM. hit rate 0.26% among 360,000. AID 651572;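 active = inhibition above a per-plate limit, mean inhibition of low control wells plus 3 SD, cut at about 25% in these data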;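 note: 0% = DMSO wells with enzyme and 100% = wells lacking Arfgap1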
# Target sequence (Q62848 1-136 limits assumed): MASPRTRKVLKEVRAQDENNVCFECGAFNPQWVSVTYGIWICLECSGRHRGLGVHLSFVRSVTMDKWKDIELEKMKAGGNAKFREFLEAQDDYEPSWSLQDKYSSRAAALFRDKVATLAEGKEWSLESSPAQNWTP
#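 Repeats: one replicate per compound; assay system: rat Arfgap1 catalytic domain, aa 1-136; times: enzyme reaction 120 min at 25 °C after 20 min preincubation; detection: FP of antibody-bound GDP Alexa 633 tracer, ex 620/em 688 nm; benchmarks: high control wells lacking Arfgap1, low control full reaction with DMSO; reagent: human ARF1(Δ1-17)-GTP substrate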
# LEDGF integ inh – blocks HIV-1 LEDGF/p75-dependent DNA integration; TR-FRET IN-LEDGF/p75 DNA integration, Eu/Cy5; inhibition, % at 3.7 µM; hit rate 0.64% among 370,000; AID 743269;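 active = inhibition above the screen-wide mean plus 3 SD, cut at about 13% in these data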;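 note: signal is the Cy5 over europium emission ratio at 671 and 618 nm; 0% = plate median of compound wells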
# UHRF1 binding – UHRF1 methyl-DNA binding inhibition | Q96T88 | UHRF1 binding to methylated oligo, TR-FRET | inhibition, % at 4.4 µM | hit rate 0.75% among 370,000 | AID 687016; in the data active = inhibition above about 21%;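 note: UHRF1 SRA domain binding a hemimethylated CpG hairpin DNA probe; 0% = median of test compound wells and 100% = reference inhibitor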
# MBD2 inh – blocks human MBD2 binding to methylated DNA | Q9UBB5 | TR-FRET, MBD2 binding to methylated oligonucleotide | inhibition, % at 4.4 µM | hit rate 0.31% among 370,000 | AID 686964; in the data active = inhibition above about 13%
# Target sequence (Q9UBB5 whole entry, looked up): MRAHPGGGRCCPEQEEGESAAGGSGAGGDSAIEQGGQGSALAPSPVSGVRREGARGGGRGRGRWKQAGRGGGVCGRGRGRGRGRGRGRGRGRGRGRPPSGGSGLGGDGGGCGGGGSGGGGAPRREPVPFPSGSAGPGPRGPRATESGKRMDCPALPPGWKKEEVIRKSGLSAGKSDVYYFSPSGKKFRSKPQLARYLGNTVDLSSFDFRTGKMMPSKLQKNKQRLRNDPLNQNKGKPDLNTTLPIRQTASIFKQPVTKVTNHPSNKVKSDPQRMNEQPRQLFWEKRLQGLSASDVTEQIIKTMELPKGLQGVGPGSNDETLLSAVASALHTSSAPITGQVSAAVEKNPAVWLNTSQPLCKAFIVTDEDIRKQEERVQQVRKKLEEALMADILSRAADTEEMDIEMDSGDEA
# TCR-CD3 inh – inhibitors of human TCR-CD3 interaction. TAMRA-labeled TCR probe fluorescence, biochemical. inhibition, % at 9.4 µM. hit rate 0.37% among 360,000. AID 651800; in the data active = inhibition above about 19%;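 note: recombinant mutant TCR 2C K166C tagged with TAMRA read by polarization; 0% = receptor in buffer alone and 100% = receptor with positive control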
# ARFGAP1 inh conf – confirmation of rat ARFGAP1 inhibitors | inhibition, % at 16.5 µM | ARFGAP1-stimulated ARF1 GTP hydrolysis, GDP tracer FP | hit rate 30% among 890 | AID 651608 | shares compounds with ARFGAP1 inhibitor;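 active = average inhibition over triplicates above the hit cutoff set in the earlier primary screen, cut at about 25% in these data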;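 note: 0% = Arfgap1 plus ARF1-GTP with DMSO and 100% = wells lacking Arfgap1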
# Starred values were filed as active, the others as inactive; nt = no result shown; + = active, no number. Most compounds without a hit are left out; they make up all but 2% or so of the library.
SMILES,ASAP1 inh,ARFGAP1 inhibitor,LEDGF integ inh,UHRF1 binding,MBD2 inh,TCR-CD3 inh,ARFGAP1 inh conf
COc1ccc(NC(=O)c2ccc(NC(=O)COC(=O)CC(NC(=O)c3ccccc3Cl)c3ccccc3)cc2)cc1 (stereo not given),12,26*,0,6,8,4,5
CC(=O)Nc1ccc(OCC(O)Cn2c3ccccc3c3ccccc32)c(C)c1 (stereo not given),17,25*,1,4,2,-1,26*
c1ccc(CCn2cnc3ccccc32)cc1,-7,26*,-1,5,6,-5,8
O=C(Nc1ccncc1)c1cn(-c2ccccc2)nc1-c1cccs1,12,26*,0,1,4,-7,13
Cc1ccc(S(=O)(=O)N2CCCCC2)cc1NC(=O)COC(=O)c1cc[n+]([O-])cc1,3,-11,-1,1,-1,4,nt
CC(C(=O)Nc1nc(-c2ccc(F)c(F)c2)cs1)N1C(=O)C2CC=CCC2C1=O (stereo not given),6,27*,-5,3,0,-11,2
CCOC(=O)Cc1csc(N/C(=N/S(=O)(=O)c2ccc(F)cc2F)c2ccccc2)n1,13,+,3,-1,7,2,5
O=c1c2ccccc2nc(/C=C/c2ccccc2)n1CCc1ccccc1,-6,52*,1,2,-1,7,4
Brc1ccc(CSc2nccn2-c2ccccc2)cc1,-1,9,-2,6,3,-1,nt
CCC(=O)N1CCCC(C)(C(=O)Nc2nccc3ccccc23)C1 (stereo not given),-7,5,-3,3,5,1,nt
O=C(NCCc1c[nH]c2ccccc12)OCc1cn(Cc2cccc(F)c2F)nn1,nt,nt,-8,2,3,nt,nt
CCOc1ccc2nc(NC(=O)c3cccc(N4C(=O)CCC4=O)c3)sc2c1,1,8,-3,-1,2,-5,nt
COc1ccc(C(=O)N2CCC(C)(C(=O)O)C2)c(OC)c1 (stereo not given),4,26*,-3,0,0,-3,-5
O=C(Nc1ccccc1N1CCCCC1)c1ccc(-c2ccc(Cl)cc2)o1,7,27*,7,0,3,8,-9
Cc1ccccc1-n1ncc2c1CC(C)(C)CC2NC(=O)CCN1CCCCC1=O (stereo not given),8,-7,-1,1,5,1,nt
COc1ccccc1NS(=O)(=O)c1cc(NC(=O)C(C)(C)C)ccc1N1CCOCC1,-9,5,0,4,0,1,nt
COc1ccc(C(=O)OCCOc2cccc(Cl)c2)cc1S(=O)(=O)N1CCOCC1,-1,5,-4,0,-1,-1,nt
CN(C(=O)C(C)(C)C)[C@H]1C[C@H]2c3[nH]c4ccccc4c3CCN2C(=O)[C@H]1CO,-10,96*,3,-1,1,2,-3
O=C1C(=Cc2cn(-c3ccccc3)nc2-c2ccc(OCc3ccc(Cl)cc3)cc2)SC(=S)N1CCS(=O)(=O)O,-7,-2,-1,-2,-1,2,nt
O=C(CCNC(=O)c1ccc(Cl)cc1)Nc1ccc(S(=O)(=O)N2CCOCC2)cc1,16,7,3,-1,-1,4,nt
CCCCn1c(N)c(N(CCOC)C(=O)c2c(C)noc2C)c(=O)[nH]c1=O,7,25*,0,3,-8,3,-1
O=C(O)c1ccc(Cn2cnc3scc(-c4ccccc4)c3c2=O)cc1,12,25*,-4,4,6,-1,1
COC(=O)[C@]12C[C@H](CC(=O)N3CCOCC3)C(=O)N(CCc3ccc(OC)c(OC)c3)C1=C[C@H](COCc1ccccc1)O[C@@H]2C,nt,nt,-2,-1,-2,nt,nt
COc1ccc(NC(=O)CCNS(=O)(=O)c2ccc(Cl)c([N+](=O)[O-])c2)cc1S(N)(=O)=O,-9,-5,3,-1,2,4,nt
COc1ccc(C(=O)NCCC(C)C)cc1S(=O)(=O)N1CCOCC1,1,-4,-3,12,5,7,nt
SMILES,ASAP1 inh,ARFGAP1 inhibitor,LEDGF integ inh,UHRF1 binding,MBD2 inh,TCR-CD3 inh,ARFGAP1 inh conf
COc1ccc(-c2cc(C(=O)OCC(=O)c3c(N)n(C)c(=O)n(C)c3=O)c3ccccc3n2)cc1,-7,4,1,1,-2,0,nt
Cc1ccc(-n2nc3ccc(NC(=O)c4ccco4)cc3n2)cc1,-6,30*,2,-1,-4,1,13
N#Cc1ccsc1NC(=O)COC(=O)c1ccc2ccccc2c1,23,27*,0,-1,5,-2,20
CC1(C(=O)NC2CCCCC2)CCC(=O)N1Cc1cccnc1 (stereo not given),-2,1,0,0,-1,-5,nt
COc1cc(C#Cc2c(-c3cncn3C)n(C)c3ccc(-c4ccc5cc[nH]c5c4)cc23)cc(OC)c1,21,32*,0,-6,-3,0,21
Cc1cc(C)n(C(C)CNS(=O)(=O)c2ccc(Cl)cc2)n1 (stereo not given),8,25*,2,2,10,-5,-2
Cc1ccc(-c2noc(Cn3nc(C(=O)O)c4ccccc4c3=O)n2)cc1,-1,8,-3,2,3,-2,nt
COc1cc(NC(=O)c2cc(C)on2)c(OC)cc1Cl,nt,nt,-1,-4,6,nt,nt
CC(NC(=O)CN(c1cccc(C(F)(F)F)c1)S(C)(=O)=O)c1ccccc1 (stereo not given),5,-9,-4,-3,1,6,nt
Cc1ccc(S(=O)(=O)Nc2ccccc2C(O)c2ccccc2)cc1 (stereo not given),-7,26*,7,0,-2,2,-5
O=C(CSc1ccccn1)Nc1ccc2c(c1)OCCO2,-4,-1,-1,4,5,-5,nt
Cc1nnsc1C(=O)N1CCCC(Nc2ccc(F)c(F)c2)C1 (stereo not given),-10,-1,0,0,1,-1,nt
Cc1cc(C)cc(NC(=O)CSc2cc(C(=O)c3nccn3C)c3ccccc3n2)c1,-9,25*,2,-2,-1,7,6
Cc1ccc(-n2c(=O)cc(N3CCC(C)CC3)[nH]c2=O)cc1,12,26*,3,6,-3,-3,3
CC(=O)n1c(=O)c2ccccc2c(=O)n1-c1ccccc1,12,32*,-2,3,-2,6,2
CCN(CC)c1ccc(C(=O)NNC(=O)Cn2c(=O)cnc3ccccc32)cc1,8,-6,0,-2,1,-1,nt
NC(=O)C1CCCN(C(=S)Nc2cccc3ccccc23)C1 (stereo not given),-9,-6,-2,0,3,-1,nt
CC(C)(C)OC(=O)N1CCC(NC(=O)c2nc[nH]c2C(=O)N2CCN(c3ccccc3)CC2)CC1,-5,-6,0,-3,3,3,nt

# Screens (PubChem BioAssay)
